Experimental data as given in ChEMBL document CHEMBL4393705, “New chalcone-sulfonamide hybrids exhibiting anticancer and antituberculosis activity” (Eur J Med Chem, 2019).

Key:
Format in all cases: functional
RPMI-8226 = assay: Anticancer activity against human RPMI8226 cells assessed as increase in cell death at 10 uM after 48 hrs by SRB assay relative to control
Outline: (§1)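 NCI-60 single-dose screen at 10 µM in RPMI-1640 with 5% FBS and 2 mM glutamine. Exposure was 48 h at 37°C, 5% CO2, with time-zero plates fixed at dosing. Read-out was TCA fixation and SRB at 515 nm. Growth percent = (Ti−Tz)/Tz×100 where Ti<Tz, so negative values mean net cell loss.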

HOP-92 = assay: Anticancer activity against human HOP92 cells assessed as increase in cell death at 10 uM after 48 hrs by SRB assay relative to control; outline: as §1
786-0 = assay: Anticancer activity against human 786-O cells assessed as increase in cell death at 10 uM after 48 hrs by SRB assay relative to control; outline: as §1
PC-3 [1] = assay: Anticancer activity against human PC3 cells assessed as increase in cell death at 10 uM after 48 hrs by SRB assay relative to control; outline: as §1
A549 = assay: Anticancer activity against human A549 cells assessed as cell growth inhibition measured after 48 hrs by SRB assay; conditions: A549, 48 h
Outline: (§2)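 NCI-60 five-dose screen at 100, 10, 1.0, 0.1 and 0.01 µM final. Cells in RPMI-1640 with 5% FBS and 2 mM glutamine were seeded 24 h ahead at 37°C, 5% CO2. Compound exposure was 48 h, followed by TCA fixation and SRB staining, read at 515 nm. GI50 is the concentration giving 50% lower net protein increase than control, using time-zero plates.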

LOX IMVI = assay: Anticancer activity against human LOXIMVI cells assessed as cell growth inhibition measured after 48 hrs by SRB assay; outline: as §2
A498 = assay: Anticancer activity against human A498 cells assessed as cell growth inhibition measured after 48 hrs by SRB assay; conditions: A498, 48 h; for CC50: read-out: LC50 (the source's name); outline: as §2
PC-3 [2] = assay: Anticancer activity against human PC3 cells assessed as cell growth inhibition measured after 48 hrs by SRB assay; conditions: PC-3, 48 h; outline: as §2
Hs-578T = assay: Anticancer activity against human Hs578T cells assessed as cell growth inhibition measured after 48 hrs by SRB assay; outline: as §2
BT-549 = assay: Anticancer activity against human BT549 cells assessed as cell growth inhibition measured after 48 hrs by SRB assay; conditions: BT-549, 48 h; outline: as §2
T47D = assay: Anticancer activity against human T47D cells assessed as cell growth inhibition measured after 48 hrs by SRB assay
Outline: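 NCI 60-cell screen, five-dose mode at 100, 10, 1.0, 0.1 and 0.01 µM. Cells grown in RPMI-1640 with 5% FBS and 2 mM L-glutamine, seeded and held 24 h at 37°C, 5% CO2, then exposed for 48 h. Fixed with cold TCA (10% final), stained with 0.4% SRB and read at 515 nm. Time-zero plates were used. GI50 is the concentration giving 50% lower net protein increase than control.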

HCT-116 = assay: Anticancer activity against human HCT116 cells assessed as increase in cell death at 10 uM after 48 hrs by SRB assay relative to control; outline: as §1
M14 = assay: Anticancer activity against human M14 cells assessed as increase in cell death at 10 uM after 48 hrs by SRB assay relative to control; outline: as §1
K562 = assay: Anticancer activity against human K562 cells assessed as tumour cell growth at 10 uM after 48 hrs by SRB assay relative to control
Outline: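 NCI 60-line primary screen at a single 10 μM dose in RPMI-1640 with 5% FBS and 2 mM L-glutamine. Cells were preincubated 24 h at 37 °C in 5% CO₂, with time-zero plates fixed with TCA. Compounds (DMSO, diluted in gentamicin medium) were incubated 48 h, then cells TCA-fixed and stained with 0.4% SRB (A515). Growth percent was derived from time-zero, control and treated absorbances.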

SF-539 = assay: Anticancer activity against human SF539 cells assessed as increase in cell death at 10 uM after 48 hrs by SRB assay relative to control
Outline: (§3)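 NCI single-dose screen at 10 µM. Cells in RPMI-1640 with 5% FBS and 2 mM L-glutamine, preincubated 24 h, then exposed 48 h at 37°C, 5% CO2. Protein measured by TCA fixation and SRB staining, absorbance 515 nm. Growth percent is calculated against time-zero and untreated control plates; negative values indicate net cell loss.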

U-251 = assay: Anticancer activity against human U251 cells assessed as increase in cell death at 10 uM after 48 hrs by SRB assay relative to control; outline: as §3

Structure (SMILES)	GI50 (A549) [µM]	LC50 (concentration killing 50% of cells) (A549) [µM]	GI50 (LOX IMVI) [µM]	LC50 (concentration giving 50% net cell kill) (LOX IMVI) [µM]	GI50 (A498) [µM]	CC50 (A498) [µM]	GI50 (PC-3 [2]) [µM]	LC50 (PC-3 [2]) [µM]	GI50 (Hs-578T) [µM]	LC50 (Hs-578T) [µM]	GI50 (BT-549) [µM]	LC50 (BT-549) [µM]	GI50 (T47D) [µM]	LC50 (T47D) [µM]	also measured
COc1ccc(C(=O)/C=C/c2ccc(Cl)cc2)cc1S(N)(=O)=O	2.69	30.8	1.28	5.47	10.4	47.1	2.24	17	3.28	> 100	2.29	27.3	3.2	59	Activity (RPMI-8226): 31.74%; Activity (HOP-92): 26.57%; Activity (786-0): 30.67%; Activity (PC-3 [1]): 55.63%; Activity (HCT-116): 78.33%; Activity (M14): 57.32%
COc1ccc(C(=O)/C=C/c2ccc(Cl)cc2)cc1S(=O)(=O)Nc1c(N)nc(SC)[nH]c1=O	2.57	30	1.63	6.34	10.6	47.6	2.53	32.8	3.56	> 100	1.63	6.17	2.45	38.8	Activity (K562): 3.84%; Activity (SF-539): 5.49%; Activity (U-251): 4.2%
